Source: publication PMC2606940 (The Journal of General Physiology, 2009)
Numbering of substitutions follows the chain as printed. Where two headings read alike, the source gives them in different places.

What was measured:
[1] = biological target: T1, CLC-0 E166C/E127Q/K519M mutant (Torpedo marmorata, UniProt P21564, C212S/E127Q/E166C/K519M); type: cell-based; conditions: for IC50: read-out: Apparent affinity (K1/2)
T1 sequence (P21564 1-805 E127Q/E166C/C212S/K519M): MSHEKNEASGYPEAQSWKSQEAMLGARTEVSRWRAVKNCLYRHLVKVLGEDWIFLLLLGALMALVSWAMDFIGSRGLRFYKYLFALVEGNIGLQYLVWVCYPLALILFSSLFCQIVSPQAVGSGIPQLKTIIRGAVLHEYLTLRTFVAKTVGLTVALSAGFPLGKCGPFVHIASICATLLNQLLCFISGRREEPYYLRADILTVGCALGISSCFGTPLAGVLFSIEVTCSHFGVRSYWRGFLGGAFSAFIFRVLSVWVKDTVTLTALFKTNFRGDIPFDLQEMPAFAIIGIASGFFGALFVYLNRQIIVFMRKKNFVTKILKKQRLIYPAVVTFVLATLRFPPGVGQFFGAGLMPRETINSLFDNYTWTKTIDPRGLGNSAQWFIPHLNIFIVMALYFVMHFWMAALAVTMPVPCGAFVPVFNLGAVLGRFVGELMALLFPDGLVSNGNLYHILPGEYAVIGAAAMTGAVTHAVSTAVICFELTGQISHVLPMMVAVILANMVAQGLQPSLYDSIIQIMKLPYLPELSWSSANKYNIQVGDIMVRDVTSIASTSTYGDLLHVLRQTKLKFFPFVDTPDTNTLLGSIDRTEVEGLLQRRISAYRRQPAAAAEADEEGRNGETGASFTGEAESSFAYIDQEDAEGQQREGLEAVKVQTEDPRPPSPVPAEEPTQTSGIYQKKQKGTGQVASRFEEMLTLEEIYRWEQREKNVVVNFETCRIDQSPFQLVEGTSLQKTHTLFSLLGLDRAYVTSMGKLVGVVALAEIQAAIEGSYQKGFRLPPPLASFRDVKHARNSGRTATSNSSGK
Method in brief: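 CLC-0 mutants (C212S background) were lipofectamine-transfected into HEK293 cells and recorded 1–3 d later from inside-out patches. Pipette and bath contained 130 mM NaCl, 5 MgCl2, 10 HEPES and 1 EGTA (pH 7.4). Test compound was perfused onto the cytoplasmic side. A +80 mV prepulse preceded steps to steady state. The last-10-ms current was normalized to bracketing blocker-free controls and fitted to a Langmuir function for K1/2.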

CLC-0 E166Q mutant = biological target: T2, CLC-0 E166Q mutant (Torpedo marmorata, UniProt P21564, C212S/E166Q); test: Single-channel recordings, channels expressed in Xenopus oocytes; type: cell-based; conditions: 0.1 mM CPA; −100 mV
T2 sequence (P21564 1-805 E166Q/C212S): T1 sequence (P21564 1-805 E127Q/E166C/C212S/K519M) with Q127E, C166Q, M519K
Method in brief: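 Single channels were expressed in Xenopus oocytes from cRNA made from a pBluescript construct. Currents were recorded at −100 mV with cytoplasmic CPA at 100 μM, filtered at 200 Hz (four-pole Bessel) and digitized at 1 kHz. Average dwell time of nonconducting events was analysed from the single-channel traces.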

O=C(O)COc1ccc(Cl)cc1 [CPA, p-chlorophenoxy acetate]
IC50 ([1]; −40 mV): 457 ± 30 µM
IC50 ([1]; −60 mV): 240 ± 13 µM
IC50 ([1]; −80 mV): 132 ± 6 µM
IC50 ([1]; −100 mV): 75 ± 3 µM
IC50 ([1]; −120 mV): 47 ± 3 µM
IC50 ([1]; −140 mV): 31 ± 2 µM
IC50 ([1]; −160 mV): 22 ± 2 µM
apparent koff ([1]; −160 mV): 11.4 s⁻¹
apparent kon ([1]; −160 mV): 460000 M⁻¹ s⁻¹
long blocked state in single-channel trace (CLC-0 E166Q mutant): absent
